From article PMC5797669 (Cellular signalling, 2016)
Where no end group is shown, it is not given here.

What was measured:
[1] = biological target: hY4R S^7.100/103A (Homo sapiens, UniProt P50391, S369A/S372A); experiment: TAMRA-hPP ligand uptake by fluorescence microscopy; type: cell-based; details: HEK293, 100 nM, 60 min, acidic wash pH 3.0, Mean ± S.E.M., n ≥ 4
Summary of the method: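 HEK293 cells on slides at 70–80% confluence, transfected (Lipofectamine 2000) with 1 µg receptor plasmid. Next day, starved 30 min at 37 °C in Opti-MEM, optionally with Hoechst33342. […] Intracellular fluorescence quantified per cell, ≥10 cells per experiment.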

[2] = biological target: hY4R point mutant S^7.80/86A, C-terminally fused to RLuc8 (human) (UniProt P50391); experiment: FRET or BRET
Sequence of hY4R point mutant S^7.80/86A, C-terminally fused to RLuc8 (human) (P50391 whole entry, change not shown, the tested form may be a part): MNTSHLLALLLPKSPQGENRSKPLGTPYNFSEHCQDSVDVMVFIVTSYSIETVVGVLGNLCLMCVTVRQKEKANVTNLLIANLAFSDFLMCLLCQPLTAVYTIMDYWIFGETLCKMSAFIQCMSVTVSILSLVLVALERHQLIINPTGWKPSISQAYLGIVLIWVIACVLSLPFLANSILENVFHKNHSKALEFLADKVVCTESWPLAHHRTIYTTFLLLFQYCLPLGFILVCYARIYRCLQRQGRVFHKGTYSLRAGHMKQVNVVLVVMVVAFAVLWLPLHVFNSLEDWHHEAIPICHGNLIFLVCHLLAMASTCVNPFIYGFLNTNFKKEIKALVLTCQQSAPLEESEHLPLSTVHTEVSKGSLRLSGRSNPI

[3] = biological target: hY4R point mutant S^7.100/103A, C-terminally fused to RLuc8 (human) (UniProt P50391); experiment: FRET or BRET
Sequence of hY4R point mutant S^7.100/103A, C-terminally fused to RLuc8 (human) (P50391 whole entry, change not shown, the tested form may be a part): as above

[4] = biological target: hY4R point mutant T^7.87/90A, C-terminally fused to RLuc8 (human) (UniProt P50391); experiment: FRET or BRET
Sequence of hY4R point mutant T^7.87/90A, C-terminally fused to RLuc8 (human) (P50391 whole entry, stated change not applied, the tested form may be a part): as the sequence (P50391 whole entry, change not shown, the tested form may be a part) above

[5] = biological target: hY4R deletion mutant Δ7.93, C-terminally fused to RLuc8 (human) (UniProt P50391); experiment: FRET or BRET
Sequence of hY4R deletion mutant Δ7.93, C-terminally fused to RLuc8 (human) (P50391 whole entry, stated change not applied, the tested form may be a part): as the sequence (P50391 whole entry, change not shown, the tested form may be a part) above

[6] = biological target: hY4R point mutant S^7.93/96A, C-terminally fused to RLuc8 (human) (UniProt P50391); experiment: FRET or BRET
Sequence of hY4R point mutant S^7.93/96A, C-terminally fused to RLuc8 (human) (P50391 whole entry, stated change not applied, the tested form may be a part): as the sequence (P50391 whole entry, change not shown, the tested form may be a part) above

[7] = biological target: hY4R deletion mutant Δ7.97, C-terminally fused to RLuc8 (human) (UniProt P50391); experiment: FRET or BRET
Sequence of hY4R deletion mutant Δ7.97, C-terminally fused to RLuc8 (human) (P50391 whole entry, stated change not applied, the tested form may be a part): as the sequence (P50391 whole entry, change not shown, the tested form may be a part) above

[8] = biological target: hY4R point mutant E^7.78/79/81A, C-terminally fused to RLuc8 (human) (UniProt P50391); experiment: FRET or BRET
Sequence of hY4R point mutant E^7.78/79/81A, C-terminally fused to RLuc8 (human) (P50391 whole entry, stated change not applied, the tested form may be a part): as the sequence (P50391 whole entry, change not shown, the tested form may be a part) above

[9] = biological target: hY4R deletion mutant Δ7.78, C-terminally fused to RLuc8 (human) (UniProt P50391); experiment: FRET or BRET
Sequence of hY4R deletion mutant Δ7.78, C-terminally fused to RLuc8 (human) (P50391 whole entry, stated change not applied, the tested form may be a part): as the sequence (P50391 whole entry, change not shown, the tested form may be a part) above

[10] = system: hY4R point mutants; experiment: [^125I]-hPP cell surface binding assay; design: species or system human; details: all point mutants; HEK293; compared to WT (set to 100%)
Summary of the method: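 EYFP-fused receptor constructs transiently expressed in HEK293: 7 µg receptor DNA per 6-well by Lipofectamine 2000. Cells re-seeded next day into poly-D-lysine-coated 48-well plates and grown to confluence. Specific [125I]-hPP binding of each mutant expressed relative to wild-type receptor specific binding.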

[11] = biological target: N-terminally HA-tagged hY4R wild type fused to enhanced yellow fluorescent protein (human, UniProt P50391 1-375); experiment: radioligand binding
Sequence of N-terminally HA-tagged hY4R wild type fused to enhanced yellow fluorescent protein (P50391 whole entry, the tested form may be a part): as the sequence (P50391 whole entry, change not shown, the tested form may be a part) above

Sequence of hY4R S^7.100/103A (P50391 whole entry S369A/S372A): as the sequence (P50391 whole entry, change not shown, the tested form may be a part) above, with S369A, S372A counted along it

Question: How did the “TAMRA-hPP uptake (intracellular fluorescence)” value [1] turn out when “TAMRA-hPP: hPP-derivative that was N-terminally modified with a TAMRA fluorophore” was run?
Answer: The value was 78 ± 11%.

Question: With “Bovine arrestin-3 N-terminally fused to Venus (from UniProt P32120 1-420) (natural protein)” as the molecule, how does the arr-3 recruitment, maximum net BRET (% of WT) [2] read?
Answer: The arr-3 recruitment, maximum net BRET (% of WT) was 33%.

Question: What about the arr-3 recruitment, maximum net BRET (% of WT) [3] of the same molecule?
Answer: Its arr-3 recruitment, maximum net BRET (% of WT) is 95%.

Question: And the arr-3 recruitment, maximum net BRET (% of WT) [4]?
Answer: The arr-3 recruitment, maximum net BRET (% of WT) was 51%.

Question: What about the arr-3 recruitment, maximum net BRET (% of WT) [5] of the same molecule?
Answer: Its arr-3 recruitment, maximum net BRET (% of WT) is 174%.

Question: What about the arr-3 recruitment, maximum net BRET (% of WT) [6] of the same molecule?
Answer: Its arr-3 recruitment, maximum net BRET (% of WT) is 49%.

Question: And the arr-3 recruitment, maximum net BRET (% of WT) [7]?
Answer: The arr-3 recruitment, maximum net BRET (% of WT) was 186%.

Question: What about the arr-3 recruitment, maximum net BRET (% of WT) [8] of the same molecule?
Answer: The arr-3 recruitment, maximum net BRET (% of WT) was 25%.

Question: And the arr-3 recruitment, maximum net BRET (% of WT) [9]?
Answer: Its arr-3 recruitment, maximum net BRET (% of WT) is 1%.

Question: “[^125I]-hPP: radioligand used in binding experiments” was tested. Which “cell surface expression ([^125I]-hPP binding)” value [10] did it give?
Answer: Its value is greater than 78%.

B1: [^125I]-labelled human pancreatic polypeptide (peptide, UniProt P01298 30-65, looked up)
peptide: APLEPVYPGDNATPEQMAQYAADLRRYINMLTRPRY-NH2
modifications: also: 125I label (position not given here)
Question: B1 was tested. Which “specific binding (% of WT)” value [11] did it give?
Answer: Its value is 100%.
